Measurements: article PMC5888399 (The FASEB Journal, 2017)
Like-named read-outs stand apart in the source and are kept apart here. Marks after values point to notes of the source that are not given here.

What was measured:
young mdx mice = conditions: short term (2 wk) treatment; cited from earlier work
Oral bioavailability = format: in vivo; conditions: data not shown
EDL muscle of mdx mice = format: in vivo, mouse; conditions: for % change EDL twitch force: vs mdx vehicle
Ca2+-dependent calpains = experiment: Calpain activity in DIA muscle lysates; format: in vivo, mouse; conditions: treated groups, 4 wk, not significant
DIA muscle of mdx mice = format: in vivo, mouse
[1] = tested on: RyR1, FKB1α, UTRN, MIOG, FSTN, BNIP3, TGF-β, CYBB; experiment: Real-time PCR gene expression in GC muscle; format: in vivo, mouse
Procedure, shortened: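 Total RNA was extracted from gastrocnemius (UNIBA) and reverse-transcribed at 25°C for 10 min, 42°C for 50 min and 70°C for 15 min. TaqMan real-time PCR used 8 ng cDNA per reaction, singleplex, in triplicate. Targets were RyR1, FKBP1α, utrophin, myogenin, follistatin, BNIP3, TGF-β and CYBB, normalized to GAPDH.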

[2] = tested on: DIA and GC muscles of mdx mice; experiment: Histologic evaluation; format: in vivo, mouse; conditions: for Change in % damaged, total damaged gastrocnemius (%) / CNFs in DIA / Change in % damaged, total damaged DIA (%): 12 wk; for Change in % damaged, total damaged gastrocnemius (%) / Change in % damaged, total damaged DIA (%): vs mdx vehicle; for CNFs in DIA: vehicle 72.3 ± 1.6
Procedure, shortened: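 Diaphragm and left gastrocnemius were frozen in isopentane cooled in N2 (AGA) or paraffin-fixed (UNIBA). Sections of 6–10 μm were H&E-stained. Scored items: inflammation, degeneration, regeneration, centronucleated and normal fibers, and total damaged area. Five random images were taken per section, with blinded analysis on at least 6 animals per group.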

[3] = S48168 plasma and GC muscle levels; format: in vivo, mouse; conditions: for Skeletal muscle (GC) concentration (mean) / Plasma concentration (mean): AGA; for Plasma concentration (mean): 20–30 min after drinking water withdrawn; for concentration at 2 h: mdx, mouse, oral, UNIBA
Procedure, shortened: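 Drug levels in plasma and gastrocnemius were measured by LC-MS/MS (ESI+, PFP column) after protein precipitation on phospholipid-removal plates, with a stable-isotope-labelled internal standard. In phase 2, blood was collected 20–30 min (AGA) or 2 h (UNIBA) after drinking water was withdrawn, following 12 wk of dosing at 10 or 50 mg/kg per day.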

mdx EDL muscle fibers = format: in vivo, mouse; conditions: 4 wk
creatine kinase (CK) = experiment: CK serum levels; format: in vivo, mouse
Procedure, shortened: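 Serum was taken from blood drawn by cardiac puncture. CK was measured spectrophotometrically with a diagnostic kit. Mice received drinking-water dosing of 10 or 50 mg/kg per day, with spring water as vehicle.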

[4] = tested on: PKA-phosphorylated RyR channels in SR vesicles from either cardiac or skeletal muscles; experiment: Calstabin rebinding to RyR channels in SR vesicles; format: binding; conditions: data not shown
[5] = tested on: FDB muscle fibers of mdx mice; experiment: Fura-2 microfluorescence, resting cytosolic Ca2+ in isolated FDB myofibers; format: in vivo, mouse; conditions: 4 wk
Procedure, shortened: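 FDB muscles were dissected after 4 wk of drinking-water dosing. Myofibers were isolated enzymatically in Ringer's with 0.8–1 mg/ml collagenase type XI-S for 45 min at 37°C, under constant agitation and O2 flux. Resting cytosolic Ca2+ was then measured by fura-2 microfluorescence (UNIBA).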

[6] = Body weight, organ and muscle mass; format: in vivo, mouse
Procedure, shortened: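 mdx and WT mice given test compound in spring water (vehicle) ad libitum, targeting 10 or 50 mg/kg per day. Dose was calculated from weekly water volume per cage divided by animals and normalized to mean body weight. Body weight was tracked over 4 or 12 wk of treatment. Data are means ± sem. WT vs mdx vehicle was compared by unpaired t test; doses vs mdx vehicle by 1-way ANOVA with Dunnett's test.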

exercised mdx mice [7] = experiment: Hindlimb grip strength; format: in vivo, mouse; conditions: 12 wk, AGA
Procedure, shortened: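 In the 12-wk phase 2 study at AGA, treadmill-exercised mice had hindlimb grip force measured weekly with a grip strength meter, at least 48 h after the last treadmill session. Dosing was via drinking water at 10 or 50 mg/kg per day, with spring water as vehicle.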

exercised mdx mice [8] = experiment: Forelimb grip strength; format: in vivo, mouse; conditions: for Percentage change in normalized forelimb grip strength: vs mdx vehicle
Procedure, shortened: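 Mice were treadmill-exercised to unmask the phenotype. Forelimb grip force was measured weekly with a grip strength meter, at least 48 h after the last treadmill session: at UNIBA in phase 1 (4 wk), and at UNIBA and AGA in phase 2 (12 wk). Values were normalized to body weight. Outputs were percentage change vs WT or mdx vehicle and recovery score relative to the WT–mdx difference.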

[9] = 50 mg/kg per day, 4 wk, not significant

SMILES: COc1ccc2c(c1)CN(C)CCS2 [S107]
- Muscle function in young mdx mice (young mdx mice): improved muscle function

SMILES: COc1ccc2c(c1)CN(Cc1ccc(C(=O)O)cc1)CCS2 [S48168/ARM210]
- Oral bioavailability (Oral bioavailability): good oral bioavailability
- % change EDL twitch force (EDL muscle of mdx mice; 10 mg/kg per day, 12 wk, AGA): −2%
- % change EDL twitch force (EDL muscle of mdx mice; 10 mg/kg per day, 12 wk, UNIBA): −1%
- % change EDL twitch force (EDL muscle of mdx mice; 50 mg/kg per day, 12 wk, AGA): +6%
- EDL stiffness (EDL muscle of mdx mice; 50 mg/kg per day, 12 wk, UNIBA): slight but not significant amelioration
- EDL fatigue-related decline in force and recovery from fatigue vs mdx vehicle (EDL muscle of mdx mice; 12 wk, data not shown): no differences
- EDL muscle-contraction kinetics (time to peak, half relaxation time) (EDL muscle of mdx mice; 12 wk, data not shown): no effect
- EDL muscle force (twitch and specific tetanic) (EDL muscle of mdx mice; both doses, 4 wk): no effect
- Force decrease in EDL muscle from eccentric contraction (EDL muscle of mdx mice; either dose, 12 wk, UNIBA): No protective effect
- Calpain activity in DIA (Ca2+-dependent calpains): trend toward a reduction
- % change DIA twitch force (DIA muscle of mdx mice; 10 mg/kg per day, 12 wk, UNIBA, vs mdx vehicle): +2%
- DIA specific tetanic force vs mdx vehicle (DIA muscle of mdx mice; 50 mg/kg per day, 4 wk): significantly higher
- DIA force–frequency relationship vs mdx vehicle (DIA muscle of mdx mice; 50 mg/kg per day, 4 wk, 120 and 140 Hz): significantly higher values
- DIA fatigue and recovery from fatigue (DIA muscle of mdx mice; any dose level, 4 wk): no effect
- BNIP3 gene expression level vs mdx vehicle ([1]; 50 mg/kg per day, 4 wk): trend toward an increase
- Gene expression of RyR1 compared with WT mice ([1]; 50 mg/kg per day, 4 wk): significant increase
- Expression of RyR1, FKB1α, UTRN, MIOG, FSTN, TGF-β, or CYBB vs mdx vehicle ([1]; 10 or 50 mg/kg per day, 4 wk): No significant changes
- Expression level of RyR1, calstabin, or BNIP3 ([1]; any dose, 12 wk): No significant changes
- Change in % damaged, total damaged gastrocnemius (%) ([2]; 10 mg/kg per day, AGA): 1%
- CNFs in DIA ([2]; 10 mg/kg, UNIBA): 62.4 ± 2.9%
- Percentage of regenerating area in GC ([2]; 50 mg/kg per day, 4 wk): significant increases
- Percentage of regeneration in DIA [2, 9]: increase in the percentage of regeneration
- Percentage of total damage in DIA [2, 9]: reduction in the percentage of total damage
- Percentage of total damage in GC ([2]; 50 mg/kg per day, 4 wk, significant): decreases
- Change in % damaged, total damaged DIA (%) ([2]; 50 mg/kg per day, AGA): −10* %
- Change in % damaged, total damaged gastrocnemius (%) ([2]; 50 mg/kg per day, AGA): 5%
- Change in % damaged, total damaged DIA (%) ([2]; 50 mg/kg per day, UNIBA): −19%
- CNFs in DIA ([2]; 50 mg/kg, UNIBA): 53.3 ± 2.5%
- Number of CNF vs normal fibers in DIA or GC ([2]; either dose, 4 wk): No marked differences
- Skeletal muscle (GC) concentration (mean) ([3]; 10 mg/kg, 12 wk treatment): 0.552 µg/g
- Plasma concentration (mean) ([3]; 10 mg/kg, 12 wk treatment): 6125 ng/mL
- Skeletal muscle (GC) concentration (mean) ([3]; 50 mg/kg, 12 wk treatment): 1.716 µg/g
- Plasma concentration (mean) ([3]; 50 mg/kg, 12 wk treatment): 18775 ng/mL
- concentration at 2 h ([3]; gastrocnemius (GC) skeletal muscle, 10 mg/kg, Skeletal muscle (GC) concentration (mean), 4 wk treatment): 151 ng/g
- concentration at 2 h ([3]; gastrocnemius (GC) skeletal muscle, 10 mg/kg, Skeletal muscle (GC) concentration (mean), 12 wk treatment): 123 ng/g
- concentration at 2 h ([3]; gastrocnemius (GC) skeletal muscle, 50 mg/kg, Skeletal muscle (GC) concentration (mean), 4 wk treatment): 512 ng/g
- concentration at 2 h ([3]; gastrocnemius (GC) skeletal muscle, 50 mg/kg, Skeletal muscle (GC) concentration (mean), 12 wk treatment): 1160 ng/g
- concentration at 2 h ([3]; plasma, 10 mg/kg, Plasma concentration (mean), 10 mg/kg, 4 wk treatment, about 2 h after drinking water withdrawn): 881 ng/mL
- concentration at 2 h ([3]; plasma, 50 mg/kg, Plasma concentration (mean), 50 mg/kg, 4 wk treatment, about 2 h after drinking water withdrawn): 3020 ng/mL
- Mechanical threshold: potential for fiber contraction, rheobase voltage (mdx EDL muscle fibers; 50 mg/kg per day, all durations of depolarizing pulses): significant shift in the potential for fiber contraction toward WT values
- Mechanical threshold: rheobase voltage (mdx EDL muscle fibers; printed 50 mg/kg per day): slight but nonsignificant effect
- CK level (creatine kinase (CK); 12 wk, UNIBA and AGA): no significant changes
- Serum level of CK vs mdx vehicle (creatine kinase (CK); either dosage, 4 wk): No significant change
- Calstabin binding to PKA-phosphorylated RyR channels [4]: effectively re-establish calstabin binding
- Level of cytosolic Ca2+ vs mdx vehicle ([5]; 10 mg/kg per day): no difference
- Reduction in cytosolic Ca2+ vs mdx vehicle myofibers ([5]; 50 mg/kg per day): 25%
- Heart mass normalized to body weight vs mdx vehicle ([6]; 10 mg/kg per day, 4 wk): lower normalized mean value
- Quadriceps mass, absolute and normalized ([6]; 10 mg/kg per day, 12 wk, UNIBA): significant increase
- Liver mass normalized to body weight ([6]; 50 mg/kg per day, 12 wk, UNIBA, n = 8): 56.39 ± 2.61 g/g × 1000
- Mass of various skeletal muscles ([6]; 4 wk): no drug effect
- Body weight vs mdx vehicle ([6]; 10 or 50 mg/kg per day, 4 wk, phase 1): no changes in body weight
- Body weight vs mdx vehicle ([6]; 12 wk, UNIBA and AGA, any time point): no changes in body weight
- Normalized hindlimb grip strength (exercised mdx mice [7]; 50 mg/kg per day): statistically significant ameliorative effect
- Absolute hindlimb grip strength vs mdx vehicle (exercised mdx mice [7]; treatment groups): no differences
- Normalized forelimb grip strength vs mdx vehicle (exercised mdx mice [8]; 10 mg/kg per day, 12 wk, AGA): no statistically significant effect
- Recovery score, normalized forelimb force (exercised mdx mice [8]; 10 mg/kg, week 12, UNIBA): 35%
- Normalized forelimb force (exercised mdx mice [8]; 10 mg/kg, week 12, UNIBA, vehicle 4.06 ± 0.20): 5 ± 0.23 KGF/kg
- Percentage change in normalized forelimb grip strength (exercised mdx mice [8]; 10 mg/kg/d, 12 wk, AGA): +3%
- Normalized forelimb grip strength (exercised mdx mice [8]; 50 mg/kg per day, 12 wk, AGA, vehicle 3.62 ± 0.14): 3.99 ± 0.15 KGF/kg
- Recovery score, absolute forelimb strength (exercised mdx mice [8]; 50 mg/kg per day, W4, phase 1 UNIBA): 70%
- Recovery score, normalized forelimb force (exercised mdx mice [8]; 50 mg/kg, week 12, UNIBA): 12%
- Percentage change in normalized forelimb grip strength (exercised mdx mice [8]; 50 mg/kg/d, 12 wk, AGA): +10** %
- Percentage change in normalized forelimb grip strength (exercised mdx mice [8]; 50 mg/kg/d, 12 wk, UNIBA): +8%
